For 83 variants, yeast fitness results are on record in the RNAGym collection of RNA variant scans (doi:10.1126/science.aae0568).

The chains are these.
B1: tRNA (parent)
chain: GUUCCGUUGGCGUAAUGGUAACGCGUCUCCCUCCUAAGGAGAAGACUGCGGGUUCGAGUCCCGUACGGAACG

Fewer inactive variants are shown than the library holds.

In the data set the parent is B1. Briefly: yeast fitness relative to wild type (ratio to wild type); higher = fitter; tRNA-Arg(CCU), competitive growth, 37 C, YPD. The method, boiled down:
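Genotype frequency changes were the basis for Darwinian fitness relative to wild type. The frequencies came from 100-nucleotide paired-end sequencing of gene amplicons from the start population and each end population of pooled yeast strains with tRNA-Arg(CCU) gene variants at the native locus. Competition ran in YPD at 37°C for 24 hours in six replicates, genotypes needed ≥ 100 starting reads, and estimates < 0.5 were set to 0.5.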
Turning to C11U A20U G44A C46A G52A C66U, the yeast fitness was at most 0.5.

As for C11G U13G C60U, the yeast fitness is at most 0.5.

As to C11U A21U C34G G56A, the yeast fitness was at most 0.5.

As to C11U A20U C24U C29A A70G, the yeast fitness is at most 0.5.

Consider C11G G67C, for which the yeast fitness came to 0.581.

Consider C11U A14C A15G U26A C34A C46G, for which the yeast fitness worked out at 0.637.

As for C11U A21U C46A, the yeast fitness is 0.685.

Consider C11U A36G, for which the yeast fitness came to 0.822.

As for C11U A40U G50C G58C U59A, the yeast fitness was 0.564.

C11U A20U C60U: the yeast fitness is at most 0.5.

In the case of C11G G25A C27U, the yeast fitness was 0.687.

On to C11G G68A, for which the yeast fitness worked out at 0.64.

With C11G G39A A40C C60U G68U, the yeast fitness is at most 0.5.

With C11G U16A A42G A57U, the yeast fitness is at most 0.5.

With C11U A20G C24G, the yeast fitness came out at 0.506.

Consider C11G G56C G67U, for which the yeast fitness is at most 0.5.

For the variant C11G U32G A57C C62U, the yeast fitness came to 0.643.

In the case of C11U A14U C24G C55U, the yeast fitness was at most 0.5.

Regarding C11U A15G C46A A57G, the yeast fitness was 0.629.

On to C11G G23C A37G C49U C61U, for which the yeast fitness was at most 0.5.

With C11U A42G G48A, the yeast fitness was 0.678.

On to C11G G41C A42C A43U, for which the yeast fitness is at most 0.5.

C11U A15G C46A C62G G68A: the yeast fitness is at most 0.5.

Take C11U A15G C46A: the yeast fitness was found to be 0.915.

Regarding C11U A20U C29G U47G G63A A70U, the yeast fitness is at most 0.5.

On to C11G G39C U47C G68C, for which the yeast fitness was at most 0.5.

With C11U A45C A70U, the yeast fitness is 0.582.

With C11U A14C C22U A43C, the yeast fitness was at most 0.5.

Consider C11U A14G G58A A69C, for which the yeast fitness was at most 0.5.

As to C11G U16A A20G C30A, the yeast fitness was at most 0.5.

C11U A42C U47C: the yeast fitness was 0.764.

Take C11U A14U C27U A36U A43G C46U: the yeast fitness was 0.632.

Turning to C11U A20G A37G U54A U59G, the yeast fitness was at most 0.5.

Consider C11U A40G A65C, for which the yeast fitness was determined as 0.594.

As for C11G U26C C49G, the yeast fitness is at most 0.5.

With C11U A15C C27A G39C G48A, the yeast fitness came out at 0.546.

On to C11U A14G C49A, for which the yeast fitness is at most 0.5.

C11U A14G A20G C24G: the yeast fitness is at most 0.5.

On to C11U A15G C29G G48A C62U C66U, for which the yeast fitness was 0.535.

On to C11G G41A G44C C66G, for which the yeast fitness was at most 0.5.

As to C11G G51U, the yeast fitness turned out to be 0.601.

Consider C11U A21G C24A G52A, for which the yeast fitness is at most 0.5.

Regarding C11G U47G, the yeast fitness is at most 0.5.

Consider C11G U47C, for which the yeast fitness amounted to 0.687.

Regarding C11G U47A, the yeast fitness amounted to 0.686.

Turning to C11U A21G C29U C55G, the yeast fitness was at most 0.5.

For C11U A15G A36U A43U C46G C62A, the yeast fitness was found to be 0.635.

For the variant C11U A36C C61U, the yeast fitness is at most 0.5.

In the case of C11G U16A, the yeast fitness worked out at 0.666.

For C11U A14C C27U C31U C33A G67C, the yeast fitness was at most 0.5.

As to C11G U28A G39A G48A C61G C66G, the yeast fitness turned out to be 0.561.

Regarding C11G U32A A36G C46U, the yeast fitness stood at 0.592.

With C11U A14C U16G C29A G68C, the yeast fitness worked out at 0.585.

Consider C11U A15C A21G C24G U28A, for which the yeast fitness is at most 0.5.

For the variant C11U A45G G58A A65G, the yeast fitness was determined as 1.11.

As for C11U A37C U47C G68C, the yeast fitness is at most 0.5.

For C11U A15C A21G C29U A37G, the yeast fitness was at most 0.5.

Take C11G U35A G63C: the yeast fitness came out at 0.602.

C11G G50A C61U: the yeast fitness stood at 0.566.

Consider C11U A14C G68A, for which the yeast fitness stood at 0.624.

Regarding C11U A37U C49G, the yeast fitness is at most 0.5.

On to C11U A15G U26G C33A C55G, for which the yeast fitness was at most 0.5.

As to C11U A21C G67A, the yeast fitness turned out to be 0.597.

As to C11U A15C C29U A37G G63A, the yeast fitness is at most 0.5.

For the variant C11U A42G C49A A57C, the yeast fitness was found to be 0.51.

As for C11U A21C A42G A69C A70G, the yeast fitness was found to be 0.563.

As for C11U A15G G48C, the yeast fitness was found to be 0.511.

For C11G G63C G67C, the yeast fitness is at most 0.5.

As for C11G U28A A70U, the yeast fitness is at most 0.5.

With C11G U47A C62G C66G, the yeast fitness was at most 0.5.

For the variant C11U A21C A37U A42G A69C A70G, the yeast fitness was at most 0.5.

As for C11U A14U G18A G41A A42C G50C A70G, the yeast fitness is 0.552.

Take C11G U26A C27A C29G C46A G50A U59G: the yeast fitness came out at 0.73.

For the variant C11G U13G G56A A69C, the yeast fitness was at most 0.5.

Regarding C11U A20U G38A G51A U54A, the yeast fitness amounted to 0.527.

As to C11U A14G C27A G48A U53A C61G, the yeast fitness was at most 0.5.

With C11U A43C G44A, the yeast fitness stood at 0.741.

As for C11U A21C C27G G39C C66U, the yeast fitness was at most 0.5.

C11G G23A C31U C33G C34U A36G: the yeast fitness is at most 0.5.

For the variant C11U A21U C22U, the yeast fitness stood at 0.673.

Turning to C11G U16A U47C, the yeast fitness is 0.655.

For C11U A15C A40U, the yeast fitness came out at 0.543.

Take C11G U16G C55A: the yeast fitness was at most 0.5.
